Runt-CBFb FRET: inhibitors of human RUNX1 Runt domain binding to CBFb. Q01196+Q13951. Cerulean-Runt/Venus-CBFb FRET ratio 530/480, 1 h. inhibition, % at 20 µM. actives 0.46% (n = 220,000). AID 1496;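 active = inhibition over about 50% at 20 µM in the single-dose screen, limit read from the data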;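 note: 0% = DMSO wells and 100% = excess unlabeled CBFb competitor control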
Target sequence (Q01196 whole entry, looked up, the tested form may be a part): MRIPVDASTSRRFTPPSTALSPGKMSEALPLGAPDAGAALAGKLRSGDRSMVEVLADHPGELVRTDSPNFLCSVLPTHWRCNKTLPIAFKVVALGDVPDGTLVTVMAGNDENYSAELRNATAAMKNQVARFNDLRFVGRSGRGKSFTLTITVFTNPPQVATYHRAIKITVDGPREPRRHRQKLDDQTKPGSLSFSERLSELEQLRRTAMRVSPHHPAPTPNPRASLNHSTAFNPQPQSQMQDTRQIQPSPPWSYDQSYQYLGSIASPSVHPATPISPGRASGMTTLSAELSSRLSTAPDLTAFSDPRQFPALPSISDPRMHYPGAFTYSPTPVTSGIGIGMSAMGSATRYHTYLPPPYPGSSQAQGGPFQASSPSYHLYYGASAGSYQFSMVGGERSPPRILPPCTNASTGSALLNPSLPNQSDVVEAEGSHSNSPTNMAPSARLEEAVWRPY
Target sequence (Q13951 whole entry, looked up, the tested form may be a part): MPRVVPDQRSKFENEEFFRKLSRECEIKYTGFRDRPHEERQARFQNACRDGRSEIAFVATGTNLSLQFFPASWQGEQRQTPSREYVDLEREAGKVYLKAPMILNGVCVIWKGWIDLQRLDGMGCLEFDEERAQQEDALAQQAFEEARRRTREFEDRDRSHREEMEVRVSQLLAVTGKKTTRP
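test system = Cerulean-tagged RUNX1 Runt domain (FRET donor) fusion protein | reagent = Venus-CBFb binding partner, 100 nM | incubation = protein complex preformed 1 h, compound exposure 1 h, room temperature, dark | detection = FRET fluorescence | read-out basis = loss of energy transfer signal | controls = 5 µM unlabeled CBFb as full-inhibition high control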
Runt-SMMHC FRET: inhibitors of human RUNX1 Runt domain binding to CBFb-SMMHC. Cerulean-Runt/Venus-CBFb-SMMHC FRET ratio 530/480, 1 h. Q01196+Q13951. inhibition, % at 20 µM. actives 0.74% (n = 220,000);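 active = mean inhibition across duplicate retests at 20 µM reaching about 50%, limit read from the data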;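 note: 0% = DMSO wells and 100% = wells with excess untagged CBFb-SMMHC; inhibitors lower the FRET ratio by blocking Runt binding to CBFb-SMMHC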
Rce1 inhib: inhibitors of yeast Ras-converting enzyme | Q03530 | yeast membranes, quenched prenylated peptide cleavage fluorescence | calls only | actives 0.27% (n = 290,000) | AID 2563;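 active = fall in fluorescence gain of 50% or more versus controls, with final raw signal at or below 3038400; inconclusive = same 50% fall but final raw signal above 3038400; inactive = fall in fluorescence gain under 50%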;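 note: plate controls were neutral control wells for no effect and wells lacking membranes for full effect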
RanGTP-Imp inh: inhibitors of RanGTP-importin-beta interaction, primary screen, biochemical, FRET, CFP-Ran, YFP-importin-beta, homogeneous; inhibition, % (test concentration not listed); AID 2216; cell-free CFP-Ran/YFP-importin-beta FRET ratio; actives 1.1% (n = 300,000);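 active = more than half of the replicate wells show a fall in the fluorescence ratio signal beyond about 16%, limit read from the data, passing the limit was not always enough; inconclusive = exactly half of the replicate wells pass the set limit; inactive = fewer than half of replicates pass the limit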;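 note: 0% = DMSO wells and 100% = Ran loaded with GDP instead of GTP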
Platelet DG rel: modulates dense granule release in human platelets | human platelet-rich plasma, SFLLRN dense granule ATP release, luminescence | AID 1663 | actives 0.22% (n = 300,000) | inhibition, %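 (compounds screened at 7.5 µM in platelet-rich plasma)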;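 active = mean replicate score, as percent of positive control, at or above 50; inconclusive = mean below 50 but at least one replicate at or above 50; inactive = mean and every replicate below 50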
YIC FRET counter: counter-screen for RanGTP-importin-beta inhibitors: YIC FRET probe | actives 40% (n = 1,000) | Purified YIC probe, intramolecular FRET ratio YFP/CFP | shares compounds with RanGTP-Imp inh | AID 435026 | IC50, µM;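 active = fitted half-maximal inhibitory concentration no more than tenfold above the top dose tested; inconclusive = flat fit with 30 to 70% activity, or poor fit; inactive = half-maximal concentration beyond tenfold above the top dose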
* marks the source's active call; other numbers are inactive results. Hits are enriched below; roughly 1.8% of the tested compounds scored in any of these assays.

For O=C(c1cc2cc([N+](=O)[O-])ccc2s1)N1CCCCC1 the results were Runt-CBFb FRET 0, Runt-SMMHC FRET -1, Rce1 inhib inactive, RanGTP-Imp inh 5 and Platelet DG rel -2.
For CC1=Nc2ccccc2/C1=C\c1sc(Nc2ccc(C)cc2)nc1O the results were Runt-CBFb FRET -14, Runt-SMMHC FRET -9, Rce1 inhib inactive, RanGTP-Imp inh 21*, Platelet DG rel 1 and YIC FRET counter >50.
`Cc1cc(NC(=O)CSc2ccnc(=O)[nH]2)no1` gave Rce1 inhib inactive, RanGTP-Imp inh inconclusive and Platelet DG rel -16.
Cc1cc(CNC(=O)COc2ccc(F)cc2)c2ccccc2n1 was read as Runt-CBFb FRET 0, Runt-SMMHC FRET -1, Rce1 inhib inactive, RanGTP-Imp inh 18*, Platelet DG rel -7 and YIC FRET counter >50.
CCN(CC)C(=O)Oc1ccc2c(c1)O/C(=C\c1ccco1)C2=O was read as Rce1 inhib inactive, RanGTP-Imp inh 18*, Platelet DG rel -4 and YIC FRET counter 8.2*.
CC1(C)CC(=O)C=C(NNC(=O)C2CCCCC2)C1 was read as Runt-CBFb FRET -4, Runt-SMMHC FRET -1, Rce1 inhib inactive, RanGTP-Imp inh 19*, Platelet DG rel 1 and YIC FRET counter >50.
Screening COc1ccc(NC2=CC(=O)CC(c3ccccc3)C2)c(OC)c1 (stereo not given) returned Runt-SMMHC FRET -6, Rce1 inhib inactive, RanGTP-Imp inh inconclusive and Platelet DG rel 9.
For Cc1sc(NC(=O)c2ccccc2)c(C#N)c1-c1ccccc1 the results were Runt-CBFb FRET 2, Runt-SMMHC FRET 2, Rce1 inhib inactive, RanGTP-Imp inh 39*, Platelet DG rel 1 and YIC FRET counter >50.
`Nc1c(C(=O)Nc2ccccc2)c2nc3ccccc3nc2n1CCCN1CCOCC1` gave Runt-CBFb FRET 10, Runt-SMMHC FRET 11, Rce1 inhib inactive, RanGTP-Imp inh 28*, Platelet DG rel -50 and YIC FRET counter 30*.
COc1ccc(-c2nc(NC(=O)c3n[nH]c(=O)c4ccccc34)sc2C)cc1 was read as Runt-CBFb FRET -14, Runt-SMMHC FRET -33, Rce1 inhib inactive, RanGTP-Imp inh 22*, Platelet DG rel -6 and YIC FRET counter >50.
Screening CCOc1ccc(NC(=O)CN2C(=O)COc3ccc(Cl)cc32)cc1 returned Runt-CBFb FRET 3, Runt-SMMHC FRET 1, Rce1 inhib inactive, RanGTP-Imp inh 18*, Platelet DG rel -3 and YIC FRET counter >50.
CCOC(=O)c1c(C)[nH]c(C(=O)OCC(=O)Nc2cc(C)nn2-c2ccccc2)c1C was read as Rce1 inhib inactive, RanGTP-Imp inh -1 and Platelet DG rel 2.
Screening O=C(CN1CCN(c2ccc(F)cc2)CC1)NCc1ccc(Cl)cc1 returned Rce1 inhib inactive, RanGTP-Imp inh 0 and Platelet DG rel 6.
For Nc1nonc1-n1nnc(C(=O)N/N=C/c2ccccc2)c1CSc1ccc(Cl)cc1 the results were Runt-CBFb FRET 1, Runt-SMMHC FRET -4, Rce1 inhib active, RanGTP-Imp inh 17*, Platelet DG rel 3 and YIC FRET counter >50.
For CC(C)(C)Cc1nnc(NC(=O)CCC2CCCCC2)s1 the results were Rce1 inhib inactive, RanGTP-Imp inh -3 and Platelet DG rel -6.
For CCOc1cc(C2C3=C(CCCC3=O)N(CC(=O)O)C3=C2C(=O)CCC3)ccc1OC the results were Rce1 inhib inactive, RanGTP-Imp inh -1 and Platelet DG rel 0.
For O=C(Nc1cccc([N+](=O)[O-])c1)c1ccccc1 the results were Runt-CBFb FRET 0, Runt-SMMHC FRET -5, Rce1 inhib inactive, RanGTP-Imp inh 9 and Platelet DG rel -1.
Screening CCOC(=O)CNC(=O)C1CCCN(c2ncccn2)C1 (stereo not given) returned Runt-CBFb FRET 0, Runt-SMMHC FRET -1, Rce1 inhib inactive, RanGTP-Imp inh 21*, Platelet DG rel -12 and YIC FRET counter >50.
Screening O=C(O)c1cc2nc(-c3cccs3)cc(C(F)(F)F)n2n1 returned Runt-CBFb FRET 1, Runt-SMMHC FRET -10, Rce1 inhib inactive, RanGTP-Imp inh inconclusive and Platelet DG rel 0.

From PubChem
